Source: PubChem
T cruzi inh: T. cruzi replication inhibition. T. cruzi beta-gal in NIH3T3, luminescence, 90 h. inhibition, % (no concentration beside the values). 300,000 compounds, 1.4% hits. AID 1885;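 active means mean inhibition across valid replicates above about 55%, limit read from the data; inconclusive means mean below that limit but half or more replicates reach it; inactive means mean below it, under half of replicates reach it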;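 further: signal also drops with host cell toxicity which is not excluded here; 0% = plate median of DMSO wells and 100% = zero luminescence signal; higher percent means less beta-gal luminescence so fewer parasites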
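System: Mouse NIH/3T3 fibroblasts infected with β-gal-expressing T. cruzi Tulahuen C4 | Quantity: NIH/3T3 cells, 5,000 per well | Reagent: 5000 reporter trypomastigotes per well | Dosing: Compound pinned at 50 nL/well, DMSO | Schedule: 3 h host attachment, then at least 90 h co-culture | Detection: GalScreen luminescence, 60 min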
Beta cell apopt: blocks beta cell apoptosis; protection from apoptosis, % (concentration not given with the values); 300,000 compounds, 0.8% hits; INS-1E cytokine-induced death, ATP luminescence, 48 h; percent of positive-control rescue, neutral wells zero;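 active means Every replicate reaches about 75%, or at least half do and their mean reaches it too, limit read from the data; inconclusive means At least half of replicates reach the limit but their mean does not; inactive means Under half of replicates reach the limit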;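 further: 0% = cytokine-treated negative control wells and 100% = positive control rescue; higher means more ATP so stronger rescue from cytokine killing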
Efflux pump mplx: antifungal efflux pump inhibition, Nile Red retention | 330,000 compounds, 0.44% hits | S. cerevisiae Candida pump triplex | inhibition, % at 10 µM;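 active means plate passing quality check with inhibition over a set limit, or well fluorescence over plate mean plus 4 SD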;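 further: Nile Red retained in pooled yeast measured as flow cytometry median fluorescence; 0% = buffer negative control and 100% = Enniatin B positive control; higher means more Nile Red kept so more efflux inhibition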
WT yeast gro inh: growth inhibition of WT yeast, mitochondrial fusion screen; inhibition, % at 10 µM; mitochondrial fusion phenotypic screen, WT strain; 190,000 compounds, 2.1% hits; in the data active means inhibition above about 58%; tested in S. cerevisiae
SUMO Mot1 rescue: blocks SUMOylation pathway, rescuing yeast Mot1-301 growth | AID 2716 | 320,000 compounds, 1% hits | growth rescue, % at 18.8 µM | S. cerevisiae Mot1-301 growth rescue, ATP luminescence, 38.5C; percent above DMSO median, 100 means doubled;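 active means every valid replicate shows activation above 250% relative to neutral control wells; inactive means the rest, any valid replicate at or below 250%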;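 further: OY570 slx delta 5 strain wells were the positive control but not used for scaling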
CSC inhib: blocks cancer stem cells. 300,000 compounds, 1.1% hits. inhibition, % at 7.5 µM. cancer stem cell-like cells viability, luminescence; in the data active means inhibition above about 75%; inconclusive means no clear call, values can overlap the other calls; tested in HMLE shEcad cells
The depositor's hits bear a star; ? = inconclusive; . = no result given; ! = not active in a repeat. Hits are enriched below; roughly 4.8% of the tested compounds scored in any of these assays.

SMILES	T cruzi inh	Beta cell apopt	Efflux pump mplx	WT yeast gro inh	SUMO Mot1 rescue	CSC inhib
COc1cccc(C(=O)OCC(=O)Nc2ccc(N3CCOCC3)cc2)c1	.	-4	0	.	-9	.
COc1ccc(-c2nc(CCl)cs2)cc1	6	-6	0	5	-27	3
O=C(CN1C(=O)CCC1=O)Nc1nc2c(F)cc(F)cc2s1	-17	-4	0	20	169	-7
COc1ccc(CN(Cc2cccnc2)S(=O)(=O)c2ccc(-n3cnnn3)c(C)c2)cc1OC	78*	-2	0	0	-11	1
Cc1cccc(C)c1OCCNC(=O)c1ccc2ccccc2n1	21	-6	0	68*	10	11
N/C(CSc1nc(-c2ccccc2)c(-c2ccccc2)o1)=N\O	10	-11	0	51	-3	2
CCCN1CCCc2cc(CN)ccc21	89*	98*	0	27	15	14
C[C@@H]1CC[C@@]23COC(=O)C2=CCC[C@@H]3[C@@]1(C)CC/C(=C/CO)CO	.	-2	0	.	-19	-14
CCOC(=O)C1CCCN(C2CCN(Cc3nc(-c4ccccc4)no3)CC2)C1 (configuration not stated)	70*	-1	0	3	15	33
CC(=O)N1c2ccccc2C(C)=CC1(C)C	-5	-1	0	.	165	-3
COc1ccccc1CNc1ccc2c(c1)CCC2	55*	17	0	.	-33	7
CCn1ccnc1CN(C)C(=O)c1ccc(OC2CCN(CCc3ccccc3)CC2)cc1	11	.	0	.	.	.
O=C(Nc1nc2ccc(F)cc2s1)c1ccccn1	52	76*	0	79*	1	-6
O=C1c2ccccc2C(=O)c2c1oc(C(F)(F)F)c2C(=O)c1ccccc1	59*	123*	0	-3	-53	117*
Cc1ccc(C(O)(C(=O)NNc2ccccn2)c2ccc(C)cc2)cc1	6	-2	0	-6	-5	11
O=C1NC(=O)C(c2ccccc2)(c2ccccc2)N1	-16	-6	0	3	332*!	-12
COc1cc(/C=C2\SC(=S)N(NC(=O)c3ccc(O)cc3)C2=O)ccc1O	-6	0	1	.	120	1
CCn1c(NC(=O)/C=C/c2ccc(F)cc2)nc2ccccc21	11	19	0	.	12	20
Cc1nnc(NC(=O)CSc2nc(CC(C)C)nc3c2c(=O)n(C)c(=O)n3C)s1	18	2	0	-12	5	-5
COC(C(=O)Nc1ccnn1C1CCN(C(=O)c2ccc(C)cc2)CC1)c1ccccc1 (configuration not stated)	-16	6	0	.	-1	5
CC(=O)CSc1nc2ccc(Nc3nc(N4CCOCC4)nc(N4CCOCC4)n3)cc2s1	52	2	0	9	2	-7
CCN(CC)S(=O)(=O)c1cccc(C(=O)N/N=C(\C)c2ccc(O)cc2O)c1	64*	.	0	8	-7	.
Oc1ccccc1-c1cc(-c2ccccc2)n[nH]1	.	-3	0	.	338*	.
COc1ccc(/C=N/n2c(=O)[nH]c3c([nH]c4ccc(Cl)cc43)c2=O)cc1CN1CCCCC1	-7	3	0	.	23	-9
COc1cc(Cl)c(C)cc1NC(=O)CN(C)C1CCS(=O)(=O)C1 (configuration not stated)	.	-6	0	.	-27	-2
SMILES	T cruzi inh	Beta cell apopt	Efflux pump mplx	WT yeast gro inh	SUMO Mot1 rescue	CSC inhib
Cc1ccc(N=c2oc3cc(O)ccc3cc2C(N)=O)cc1	60*	4	0	-5	.	34
c1ccc(CCNc2ccnc3cc4ccccc4cc23)cc1	59*	.	.	63	.	.
O=c1c2c3c(sc2nc2n1CCC2)CCC3	-2	-8	0	61*	201	.
CCCN(Cc1nnc(-c2cccs2)o1)C(=O)CN1C(=O)NC2(CCCCC2C)C1=O (configuration not stated)	.	-10	0	.	8	.
O=C(NCCCN1CCCC1=O)c1cccc(S(=O)(=O)N2CCCCC2)c1	.	3	0	.	0	13
Cc1ccc2nc3c(c(Nc4ccc(O)cc4)c2c1)CCC3	62*	9	0	.	-7	12
CCC1=NN(C(=O)c2ccccc2O)C(O)(c2ccccc2)C1 (configuration not stated)	-16	87*	0	.	-7	79*
Cc1cc(C(C)(C)C)cc(C)c1C[n+]1ccc2ccccc2c1	44	111*	0	.	1	10
COc1ccc(Nc2cc(C)nc3ccc(OC)cc23)cc1	31	49	0	.	-11	12
C=C(C(=O)c1ccccc1)C(c1ccccc1)C(C)C(=O)c1ccccc1 (configuration not stated)	49	.	0	26	-2	111*
O=C(CSc1ccc2ccccc2c1Br)Nc1cccc(S(=O)(=O)NC2=NCCCCC2)c1	-5	2	0	4	61	91*
CCC(=O)Nc1sc(Cc2ccccc2)c(C)c1C(N)=O	17	-2	0	74*	3	.
COc1ccc(CN(C)CC(=O)Nc2cc3oc4ccccc4c3cc2OC)c(OC)c1	37	6	-1	40	37	84*
O=C(COc1ccc(S(=O)(=O)N2CCCC2)cc1)NCc1ccco1	-12	-3	0	-12	163	-2
Cc1cc(Nc2ccccc2)nn1C(=O)c1ccc(Cl)cc1	1	-1	0	80*	-6	9
CN(CCC#N)C(=O)CC(Cc1ccccc1)C1CCOC(C)(C)C1 (configuration not stated)	1	-2	0	.	69	-11
CCCCNC(=O)Nc1ccccc1CC	-18	-2	1	.	19	-5
CCOC(=O)/C(=C\c1ccc(OC(F)F)cc1)C1=Nn2c(nnc2-c2ccc(Cl)cc2)SC1	39	131*	0	71*	-2	100*
O=C(c1cnn2c(C(F)(F)F)cc(-c3ccccc3)nc12)N1CCCCC1c1cccnc1 (configuration not stated)	59*	4	0	-6	3	-3
